# From PubChem BioAssay
# DENV2 CPE rescue: protects cells from dengue virus 2 cytopathic effect. DENV2-infected cells, cytopathic effect rescue, plate reader. hit rate 1.7% among 350,000. CPE inhibition, % at 9.99 µM; in the data active means CPE inhibition above about 20%, passing the limit was not always enough; inconclusive means no clear call, values can overlap the other calls; tested in BHK-21 cells;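 further: 0% = median of neutral control wells and 100% = median of positive control wells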
# ERAP1 inh: ERAP1 (human) enzyme inhibition. Q9NZ08. recombinant ERAP1, Leu-AMC fluorescence, 60 min. inhibition, % at 10.7 µM. hit rate 0.15% among 340,000. AID 652197;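 active means mean replicate inhibition of at least 30%, or all replicates individually reaching that 30% level; inactive means mean below 30% and not every replicate reaching it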;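 further: 0% = neutral control wells and 100% = L-leucinethiol positive control wells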
# FGF22 binding: FGF22 (human) thermal shift binding; hit rate 1.5% among 340,000; Q9HCT0; recombinant FGF22 thermal shift, SYPRO orange fluorescence; percent of sucrose octasulfate shift, DMSO zero; activity (Tm shift, normalised), % at 9.99 µM;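 active means mean Tm shift, scaled 0 neutral to 100 positive control, at about 1.3% or above, every replicate too, limit read from the data; inconclusive means no clear call, values can overlap the other calls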
# CFTR F508del cor: CFTR F508del correction in bronchial cells; CFBE cells, YFP halide quenching; stimulated with forskolin plus potentiator P3; % fluorescence drop versus neutral controls; activity (quench increase), % at 7.58 µM; hit rate 0.36% among 350,000;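 active means mean added fluorescence quench of at least 8% versus neutral control, with both replicates also reaching 8%; inconclusive means only one of the mean or replicate conditions met; inactive means mean below 8% and not both replicates reaching 8%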;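 further: cells transiently co-express mutant CFTR-F508del with the halide-sensitive YFP; corrector assay measuring rescue of mutant channel to the surface after 24 h compound exposure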
# E-sel inducer: E-selectin induction on HUVECs | HUVEC E-selectin immunofluorescence imaging; normalized: neutral wells 0, TNF-alpha wells 100 | hit rate 0.37% among 260,000 | activation, % at 7.58 µM | P16581 | AID 686992;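 active means mean E-selectin-positive cell signal at least 10% of the positive control, reached in at least 60% of replicates, without over 20% cell loss; inconclusive means no rule given, readout overlaps actives, possibly toxicity-flagged; inactive means the rest, including those meeting only one limit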
# Target sequence (P16581 whole entry, looked up): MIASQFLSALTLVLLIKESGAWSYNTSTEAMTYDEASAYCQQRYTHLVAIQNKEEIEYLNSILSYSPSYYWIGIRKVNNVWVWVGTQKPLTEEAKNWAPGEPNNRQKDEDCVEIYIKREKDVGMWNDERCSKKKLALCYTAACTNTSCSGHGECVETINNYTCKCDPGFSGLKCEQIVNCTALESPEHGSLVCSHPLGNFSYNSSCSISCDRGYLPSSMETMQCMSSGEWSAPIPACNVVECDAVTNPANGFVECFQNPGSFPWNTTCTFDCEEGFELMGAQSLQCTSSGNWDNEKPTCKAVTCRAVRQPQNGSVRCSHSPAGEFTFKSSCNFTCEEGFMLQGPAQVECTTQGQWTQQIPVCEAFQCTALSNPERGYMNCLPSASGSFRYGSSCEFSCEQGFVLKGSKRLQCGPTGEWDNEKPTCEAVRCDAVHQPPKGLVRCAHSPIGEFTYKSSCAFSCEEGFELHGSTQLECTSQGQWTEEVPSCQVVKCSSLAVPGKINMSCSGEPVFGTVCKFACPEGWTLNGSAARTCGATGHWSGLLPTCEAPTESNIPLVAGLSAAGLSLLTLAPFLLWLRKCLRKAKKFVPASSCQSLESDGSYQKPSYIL
#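 Assay system: HUVEC, human umbilical vein endothelial cells / Amount: 3,000 HUVEC/well / Controls: TNF-alpha positive control, DMSO neutral control / Compound dosing: single concentration / Medium: EGM-2 over gelatin coat / Evaluation: percent E-selectin-positive cells / Signal: immunofluorescence imaging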
# * = called active by the depositor; ? = inconclusive; . = no result given; ! = not confirmed by another sample. Sampled rows, rich in hits. Any-hit rate of the full collection: about 3.7%.
SMILES,DENV2 CPE rescue,ERAP1 inh,FGF22 binding,CFTR F508del cor,E-sel inducer
O=C(NCCN1CCOCC1)c1c(Cl)cccc1Cl,-2,3,0,0,0
CCC(=O)NC[C@@H]1[C@@H](c2ccc(C3=CCCC3)cc2)[C@@H](CO)N1C(=O)CC,-3,1,.,-3,0
Cc1ccc(S(=O)(=O)Nc2cccc3c2O[C@@H](CN(C)S(=O)(=O)c2ccc(F)cc2)[C@H](C)CN([C@@H](C)CO)C3=O)cc1,-6,.,0,-4,0
CC12CCC3c4ccc(OCCCO)c([N+](=O)[O-])c4CCC3C1CCC2=O (configuration not stated),43*,1,-1,-3,0
COc1ccc(NC(=O)c2ccc(NC(=O)CN3CCN(c4ccccc4OC)CC3)cc2)cc1,4,2,43*,0,0
CCCCn1c(=O)c(CC(C)=O)nc2ccccc21,-8,-3,44*,-3,.
CN1C(=O)c2cc(NC(=O)NC3CCCC3)ccc2OC[C@@H]2O[C@@H](CC(=O)NC3CCC3)CC[C@H]21,-5,0,0,1,1
CC(C)NC(=O)N1[C@H](CO)[C@@H](c2ccccc2)C12CN(Cc1ccc(Cl)cc1)C2,-12,2,0,-1,0
O=C(CSc1nnc(NC(=O)c2ccco2)s1)Nc1cccc(F)c1,8,0,0,1,4
C[C@H](CO)N1C[C@H](C)[C@@H](CN(C)Cc2ccc(Oc3ccccc3)cc2)Oc2ccc(NC(=O)Nc3ccc(C(F)(F)F)cc3)cc2C1=O,?,-4,0,1,273*
O=C(Cc1cccnc1)N1CC(=O)N2[C@H](CO)[C@H](c3ccc(C#CC4CCCC4)cc3)[C@H]2C1,?,-4,.,3,0
C/C=C/C=C\C(=O)Nc1cccc(C2=NOC3(C2)C[C@@H](C(N)=O)N(C(=O)/C(C)=C/C)C3)c1 (some centres not stated),.,2,0,2,0
C[C@H]1CN([C@@H](C)CO)C(=O)c2cc(C#CC3(O)CCCC3)cnc2O[C@H]1CN(C)C(=O)CC1CC1,-6,-2,1,0,-1
CC(C)NC(=O)Nc1ccc2c(c1)CC(=O)N([C@H](C)CO)C[C@H](C)[C@@H](CN(C)Cc1ccc3c(c1)OCO3)O2,1,-4,-1,-1,8
CSc1nc2nc3c(cc2c(=O)n1-c1ccccc1)COC(C)(C)C3,5,1,43*,-1,2
CN(C)c1cccc(C(=O)Nc2cc(C(F)(F)F)ccc2-n2cnc3ccccc32)c1,25*,8,0,0,.
CO[C@H]1CN(C)C(=O)c2cc(NC(=O)Nc3ccccc3)ccc2OC[C@@H](C)NC[C@@H]1C,26*,-3,0,.,0
Cc1cc(C[n+]2cc(Br)ccc2N)c2ncccc2c1,35*,0,0,3,.
C[C@@H]1CN([C@H](C)CO)C(=O)c2cc(NC(=O)Nc3ccc(F)cc3)ccc2O[C@H]1CN(C)C,16,1,0,-1,0
CCOc1ccc(C2C(C(=O)c3ccc(C)o3)=C(O)C(=O)N2Cc2cccnc2)cc1 (configuration not stated),2,4,0,-2,.
C#CCN(Cc1ccco1)C(=O)c1nnc2c3ccccc3n(S(=O)(=O)c3ccc(C)cc3)c2n1,25*,-2,.,0,1
CC1CCCC(NC(=O)COC(=O)CCC(=O)c2ccc(F)cc2)C1C (configuration not stated),8,3,44*,2,0
COc1ccc(NC(=O)N(C)C[C@@H]2Oc3cc(C#CCC(C)C)ccc3S(=O)(=O)N([C@H](C)CO)C[C@@H]2C)cc1,4,0,0,9.2*,0
Cc1cc(Br)ccc1NC(=O)CNC(=O)Cc1ccc(S(=O)(=O)N2CCOCC2)s1,39*,-3,.,-1,3
CC(C)C[C@@H](COCc1ccc(Cl)cc1)N1CCN(C(=O)c2ccc(C(F)(F)F)cc2)CCC1=O,-5,.,-1,2,5
SMILES,DENV2 CPE rescue,ERAP1 inh,FGF22 binding,CFTR F508del cor,E-sel inducer
O=C(C[C@H]1CC[C@H]2NC[C@H](O)COC[C@@H]2O1)NC1Cc2ccccc2C1,-7,0,0,0,0
C[C@@H]1CN([C@@H](C)CO)S(=O)(=O)c2ccc(C#CC3(O)CCCC3)cc2O[C@H]1CN(C)C(=O)Nc1ccccc1,-4,2,0,-1,0
C[C@H](CO)N1C[C@H](C)[C@@H](CN(C)Cc2cccc(C(=O)O)c2)Oc2ncc(-c3ccccc3F)cc2C1=O,3,0,0,1,0
CC(=O)Nc1cccc(NC(=S)Nc2ccc(F)c(Cl)c2)c1,-1,1,1.3*,-1,4
CCC(=O)N[C@@H]1CC[C@@H](CCn2cc(C3CC3)nn2)O[C@H]1CO,14,2,0,1,1
COc1ccc(Nc2c(-c3cccc(OC)c3)nc3nc(C)cc(C)n23)cc1,7,9,0,2,0
Cc1ccccc1Nc1nc(-c2cccnc2)nc2ccccc12,-1,.,0,1,0
CCNC(=O)[C@H]1[C@H](CO)[C@H]2Cn3c(ccc(-c4cccc(OC)c4)c3=O)[C@H]2N1C(=O)NC(C)C,31*,-3,0,0,0
C[C@@H]1CN([C@H](C)CO)C(=O)Cc2cc(NC(=O)Nc3ccccc3)ccc2O[C@H]1CN(C)S(=O)(=O)c1cn(C)cn1,62*,2,0,-2,0
COc1ccc(C=NNC(=S)Nc2ccc(F)cc2)cc1OC,10,0,65*,-3,0
C[C@@H]1CN([C@H](C)CO)C(=O)c2cccc(NC(=O)c3cnccn3)c2O[C@H]1CN(C)C,4,-1,0,-1,.
C[C@H](CO)N1C[C@H](C)[C@H](CN(C)C(=O)NC2CCCC2)Oc2ncc(C3=CCCCC3)cc2C1=O,-5,-1,0,-3,0
COCCCn1c(=O)/c(=C\c2ccc(OC(F)F)c(OC)c2)s/c1=C(/C#N)C(N)=O,1,.,0,0,-2
C[C@H](CO)N1C[C@H](C)[C@H](CN(C)S(=O)(=O)c2ccc(Cl)cc2)Oc2ccc(NC(=O)Cc3ccccc3)cc2C1=O,11,-1,0,0,36*
